The record followed here is ChEMBL document CHEMBL2331279, “Rational design and synthesis of 4-substituted 2-pyridin-2-ylamides with inhibitory effects on SH2 domain-containing inositol 5'-phosphatase 2 (SHIP2)” (Eur J Med Chem, 2013).

Activity calls are given as the source filed them. The rule behind the calls is not given here.

Data set [1] has as its system Mus musculus. The experiment in a line: Toxicity in db/db mouse assessed as food intake at 300 mg/kg, po bid for 12 to 13 days measured on day 10 (reference value: 6.06 +/-0.36 gms/day). The class given is organism-based. Further details: dose 300 mg/kg, route oral. The following applies: in vivo.
The subject of data set [2] is Mus musculus. The experiment in a line: Toxicity in C57BL/6J mouse assessed as epididymal white adipose tissue weight at 300 mg/kg, po bid for 12 to 13 days measured on day 15 (reference value: 0.03 +/-0.0 gms). The class given is organism-based. Further details: dose 300 mg/kg, route oral. The following applies: in vivo.
The subject of data set [3] is Mus musculus. Briefly: Antidiabetic activity in db/db mouse assessed as decrease in glucose intolerance at 300 mg/kg, po bid for 10 days by glucose tolerance test. The class given is functional, organism-based. The arrangement: dose 300 mg/kg. The gist of the method: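 Male mice, 8 weeks old, dosed orally twice daily with 300 mg/kg in 0.5% methylcellulose, or vehicle, for 13 days (C57BL/6J) or 10 days (db/db). After a 6 h fast, glucose 2 g/kg given ip. Tail-vein blood sampled at set times and plasma glucose measured by glucometer. AUC calculated. Mean ± SE, n=5-8; ANOVA with Bonferroni test versus vehicle.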

Data set [4] relates to Mus musculus. The experiment in a line: Toxicity in C57BL/6J mouse assessed as liver weight at 300 mg/kg, po bid for 12 to 13 days measured on day 15 (reference value: 0.74 +/-0.03 gms). It is filed as organism-based. The arrangement: dose 300 mg/kg, route oral. As to conditions: in vivo.
For data set [5], the target named is T1, Phosphatidylinositol 3,4,5-trisphosphate 5-phosphatase 2 (Mus musculus) (UniProt Q6P549).
T1 sequence (whole entry): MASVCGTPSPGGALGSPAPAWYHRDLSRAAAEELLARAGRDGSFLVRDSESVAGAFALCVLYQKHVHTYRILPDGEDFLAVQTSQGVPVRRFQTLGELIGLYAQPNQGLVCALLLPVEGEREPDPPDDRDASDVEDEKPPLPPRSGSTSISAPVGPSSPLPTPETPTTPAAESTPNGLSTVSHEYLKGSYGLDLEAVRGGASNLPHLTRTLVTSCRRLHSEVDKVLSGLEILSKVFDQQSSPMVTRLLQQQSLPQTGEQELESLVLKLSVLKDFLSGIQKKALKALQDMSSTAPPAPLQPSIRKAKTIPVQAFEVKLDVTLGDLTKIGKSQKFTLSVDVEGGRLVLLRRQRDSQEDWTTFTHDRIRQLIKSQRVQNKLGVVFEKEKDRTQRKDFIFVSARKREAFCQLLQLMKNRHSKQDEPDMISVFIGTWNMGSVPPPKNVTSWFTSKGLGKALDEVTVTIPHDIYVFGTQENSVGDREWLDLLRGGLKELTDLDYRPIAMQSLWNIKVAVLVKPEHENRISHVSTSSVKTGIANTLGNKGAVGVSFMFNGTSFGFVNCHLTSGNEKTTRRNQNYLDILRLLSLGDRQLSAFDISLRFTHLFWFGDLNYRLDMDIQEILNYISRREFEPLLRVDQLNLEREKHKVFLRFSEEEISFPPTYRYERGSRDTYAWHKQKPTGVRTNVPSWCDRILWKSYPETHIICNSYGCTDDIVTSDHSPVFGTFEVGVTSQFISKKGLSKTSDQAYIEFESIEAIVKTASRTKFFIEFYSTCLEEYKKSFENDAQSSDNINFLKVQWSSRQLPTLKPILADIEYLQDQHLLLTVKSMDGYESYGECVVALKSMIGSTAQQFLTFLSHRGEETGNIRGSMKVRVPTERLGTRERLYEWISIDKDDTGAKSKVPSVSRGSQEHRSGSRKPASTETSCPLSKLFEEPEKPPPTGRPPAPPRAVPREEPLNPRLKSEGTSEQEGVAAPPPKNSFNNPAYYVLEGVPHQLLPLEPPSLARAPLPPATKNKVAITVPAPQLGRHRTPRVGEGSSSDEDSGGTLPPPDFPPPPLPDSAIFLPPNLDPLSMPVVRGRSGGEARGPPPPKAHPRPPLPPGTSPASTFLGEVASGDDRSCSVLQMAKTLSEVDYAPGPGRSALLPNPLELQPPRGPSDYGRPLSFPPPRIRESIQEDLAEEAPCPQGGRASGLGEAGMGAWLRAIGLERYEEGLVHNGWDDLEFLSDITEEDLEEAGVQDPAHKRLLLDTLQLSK
Briefly: Inhibition of SHIP2 in TNF alpha-treated mouse 3T3L1 cells assessed as potentiation of insulin-stimulated Akt phosphorylation at Thr308 at 10 uM treated for 15 mins after TNF alpha challenge for 16 hrs and prior to insulin stimulation measured after 2 hrs by Western blot analysis relative to untreated control. It is filed as cell-based. The following applies: 3T3-L1. The method, boiled down: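 3T3-L1 fibroblasts differentiated into adipocytes, then serum-starved 16 h with TNFα 20 ng/mL. Treated with compound 10 µM or 0.1% DMSO for 15 min, then stimulated with 17 nM insulin at 37 °C for 2 h. Cells lysed on ice at pH 7.5 and Thr308 phospho-Akt measured by western blot. Results given as fold change versus TNFα+insulin control. Mean ± SE.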
A general note: In western blotting, separated proteins are transferred to a membrane and probed.

Data set [6] has as its system Mus musculus. Briefly: Toxicity in db/db mouse assessed as liver weight at 300 mg/kg, po bid for 12 to 13 days measured on day 12 to 13 (reference value: 1.57 +/-0.04 gms). It is filed as organism-based. The arrangement: dose 300 mg/kg, route oral. The following applies: in vivo.

For `O=C(Cc1c(F)cccc1F)Nc1cc(OCc2ccc(Cl)cc2)ccn1`, the Activity in the data set with Mus musculus [1] is 5.34 g/day; in the data set on Mus musculus [2], 0.02 g; in the data set with Mus musculus [4] it was 0.86 g; with Mus musculus [6], 1.67 g. In addition, the inhibition entry in the data set with Mus musculus [3] was “Active”. Further, the fold change (FC) in data set [5] was 1.3.
Turning to `C[C@H](NC(=O)c1sccc1OCc1ccc(Cl)cc1)c1ccccc1`, the Activity in the data set on Mus musculus [1] was determined as 6.5 g/day; with Mus musculus [2], 0.02 g; in the data set on Mus musculus [4], 0.73 g; with Mus musculus [6], 1.8 g. The inhibition result in the data set with Mus musculus [3] was “Active”. In addition, in data set [5], the fold change (FC) was found to be 1.2.
